# Data reported in ChEMBL document CHEMBL1240379, “Combined ramR mutation and presence of a Tn1721-associated tet(A) variant in a clinical isolate of Salmonella enterica serovar Hadar resistant to tigecycline” (2010).
# Assays:
# [1] = Antibacterial activity against Salmonella enterica serovar Hadar VA5649 by Etest method; format: functional, Salmonella enterica subsp. enterica serovar Hadar
# [2] = Antibacterial activity against Salmonella enterica serovar Hadar VA5649 harboring ramR-5649 mutant gene by Etest method; format: functional, Salmonella enterica subsp. enterica serovar Hadar
# [3] = Antibacterial activity against Salmonella enterica serovar Hadar VA5649 harboring wild type ramR-2313 gene by Etest method; format: functional, Salmonella enterica subsp. enterica serovar Hadar
# Salmonella enterica [4] = assay: Antibacterial activity against wild type Salmonella enterica TY2313 by Etest method; format: functional
# [5] = Antibacterial activity against Salmonella enterica serovar Hadar VA5649 expressing ACYC177 plasmid by Etest method; format: functional, Salmonella enterica subsp. enterica serovar Hadar
# Escherichia coli [6] = assay: Antibacterial activity against Escherichia coli DH10B by Etest method; format: functional; details: K-12 DH10B
# Escherichia coli [7] = assay: Antibacterial activity against Escherichia coli DH10B expressing Tn1721-tet(A) carrying plasmid SK2 by Etest method; format: functional; details: K-12 DH10B
# Escherichia coli [8] = assay: Antibacterial activity against Escherichia coli DH10B harboring Tn1721-tet(A) carrying plasmid by Etest method; format: functional; details: K-12 DH10B
# Escherichia coli [9] = assay: Antibacterial activity against Escherichia coli DH10B expressing SK2 plasmid by Etest method; format: functional; details: K-12 DH10B
# Escherichia coli [10] = assay: Antibacterial activity against Escherichia coli DH10B harboring Tn1721-tet(A) carrying plasmid by broth microdilution assay; format: functional; details: K-12 DH10B
# Method in brief: (§1)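 Tigecycline MIC by broth microdilution using a commercial tigecycline panel with freshly prepared Mueller-Hinton II broth less than 12 h old. Susceptible, intermediate or resistant category assigned by EUCAST clinical breakpoints.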
# [11] = Antibacterial activity against Salmonella enterica serovar Hadar VA5649 by both microdilution assay; format: functional, Salmonella enterica subsp. enterica serovar Hadar; method in brief: as §1
# [12] = Antibacterial activity against Salmonella enterica serovar Hadar VA5649 harboring ramR-5649 mutant gene by both microdilution assay; format: functional, Salmonella enterica subsp. enterica serovar Hadar; method in brief: as §1
# [13] = Antibacterial activity against Salmonella enterica serovar Hadar VA5649 harboring wild type ramR-2313 gene by both microdilution assay; format: functional, Salmonella enterica subsp. enterica serovar Hadar; method in brief: as §1
# Salmonella enterica [14] = assay: Antibacterial activity against wild type Salmonella enterica TY2313 by broth microdilution assay; format: functional
# Method in brief: (§2)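 MIC by broth microdilution on a commercial ready-made drug panel, using freshly prepared Mueller-Hinton II broth (under 12 h old). MIC categories interpreted against EUCAST clinical breakpoints (susceptible, intermediate or resistant).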
# [15] = Antibacterial activity against Salmonella enterica serovar Hadar VA5649 expressing ACYC177 plasmid by both microdilution assay; format: functional, Salmonella enterica subsp. enterica serovar Hadar; method in brief: as §1
# Escherichia coli [16] = assay: Antibacterial activity against Escherichia coli DH10B by broth microdilution assay; format: functional; details: K-12 DH10B; method in brief: as §2
# Escherichia coli [17] = assay: Antibacterial activity against Escherichia coli DH10B expressing SK2 plasmid by broth microdilution assay; format: functional; details: K-12 DH10B; method in brief: as §2
# Escherichia coli [18] = assay: Antibacterial activity against Escherichia coli DH10B expressing Tn1721-tet(A) carrying plasmid SK2 by broth microdilution assay; format: functional; details: K-12 DH10B; method in brief: as §1
smiles,measurement,setting,value
O=C(N[C@H](CO)[C@H](O)c1ccc([N+](=O)[O-])cc1)C(Cl)Cl [CHLORAMPHENICOL],MIC,[1],8 µg/mL
same,MIC,[2],8 µg/mL
same,MIC,[3],2 µg/mL
same,MIC,Salmonella enterica [4],2 µg/mL
same,MIC,[5],8 µg/mL
O=C(O)c1cn(C2CC2)c2cc(N3CCNCC3)c(F)cc2c1=O [CIPROFLOXACIN],MIC,[1],1 µg/mL
same,MIC,[2],1 µg/mL
same,MIC,[3],0.25 µg/mL
same,MIC,[5],1 µg/mL
CN(C)c1ccc(O)c2c1C[C@H]1C[C@H]3[C@H](N(C)C)C(O)=C(C(N)=O)C(=O)[C@@]3(O)C(O)=C1C2=O [MINOCYCLINE],MIC,[1],32 µg/mL
same,MIC,Escherichia coli [6],0.75 µg/mL
same,MIC,Escherichia coli [7],8 µg/mL
same,MIC,Escherichia coli [8],8 µg/mL
same,MIC,Escherichia coli [9],0.75 µg/mL
CN(C)c1cc(NC(=O)CNC(C)(C)C)c(O)c2c1C[C@H]1C[C@H]3[C@H](N(C)C)C(O)=C(C(N)=O)C(=O)[C@@]3(O)C(O)=C1C2=O [TIGECYCLINE],MIC,Escherichia coli [10],0.25 µg/mL
same,MIC,[11],16 µg/mL
same,MIC,[12],16 µg/mL
same,MIC,[13],2 µg/mL
same,MIC,Salmonella enterica [14],0.25 µg/mL
same,MIC,[15],16 µg/mL
same,MIC,Escherichia coli [16],0.065 µg/mL
same,MIC,Escherichia coli [17],0.065 µg/mL
same,MIC,Escherichia coli [18],0.25 µg/mL
